In ChEMBL document CHEMBL1148990, “Effect of benzylic oxygen on the antioxidant activity of phenolic lignans” (J Nat Prod, 2005):
Activity calls are given as the source filed them. The rule behind the calls is not given here.

Columns and labels:
[1] = Antioxidant activity assessed as AAPH radical scavenging activity after 3 hrs; assay type: functional
How it was run: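 Ethyl linoleate (50 mM) oxidized with AAPH (10 mM) in 0.3 M Tween 20/0.05 M phosphate buffer (pH 7.4) micelles; test sample 0.10 mM final (from DMSO stock). Incubation 37 °C, dark, with shaking, 3 h. Aliquot quenched into methanolic trolox; ethyl linoleate hydroperoxide quantified by reverse-phase HPLC at 234 nm from a peak-area calibration equation.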

[2] = test system: Radical scavenging activity; experiment: Antioxidant activity assessed as DPPH radical scavenging activity; assay type: functional
How it was run: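 Test sample at 20 µM final mixed with DPPH (0.1 mM); stood 0.5 h at 25 °C, then absorbance read at 517 nm. Activity expressed as decrease of absorbance: DPPH blank minus (DPPH + sample) plus sample-only absorbance.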

In the case of `COc1cc(C[C@H]2COC(=O)[C@@H]2Cc2ccc(O)c(OC)c2)ccc1O`, the Activity [1] is reported as “Active” and the Activity [2] is reported as “Active”.
For `COc1cc([C@@H](O)[C@H]2COC[C@@H]2[C@H](O)c2ccc(O)c(OC)c2)ccc1O`, the Activity [1] was “Active” and the Activity [2] was “Active”.
With `COc1cc(C[C@H]2COC[C@@H]2[C@@H](O)c2ccc(O)c(OC)c2)ccc1O` the Activity [1] was “Active” and the Activity [2] was “Active”.
In the case of `COc1cc([C@@H]2c3cc(O)c(OC)cc3C[C@H]3COC[C@H]32)ccc1O`, the Activity [1] is reported as “Active” and the Activity [2] is reported as “Active”.
With `COc1cc(C[C@H]2COC[C@@H]2Cc2ccc(O)c(OC)c2)ccc1O` the Activity [1] was “Active” and the Activity [2] was “Active”.
In the case of `COc1cc(C[C@H]2COC[C@@H]2C(=O)c2ccc(O)c(OC)c2)ccc1O`, the Activity [1] is reported as “Active” and the Activity [2] is reported as “Active”.
In the case of `COc1cc(C(O)[C@H]2COC[C@@H]2[C@@H](O)c2ccc(O)c(OC)c2)ccc1O` (single isomer, unassigned), the Activity [1] is reported as “Active” and the Activity [2] is reported as “Active”.
With `COc1cc(C[C@H]2COC[C@@H]2[C@H](O)c2ccc(O)c(OC)c2)ccc1O` the Activity [1] was “Active” and the Activity [2] was “Active”.
